The text below walks through data of ChEMBL document CHEMBL1151472, “In vitro interactions between tacrolimus and azoles against Candida albicans determined by different methods” (2008).

Converted amounts (≈) assume the structure as drawn.

What all share (type): functional
Experiment [1] relates to Candida albicans. Briefly: Antimicrobial activity against azole-resistant Candida albicans isolate CA10 assessed as growth at 0.125 ug/ml cotreated with 0.063 ug/ml calcineurin signaling inhibitor Tacrolimus after 48 hrs by microdilution checkboard technique relative to control. More on the design: scale not given: the % may be the effect or the level left. The procedure, abridged: (§1)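 Checkerboard microdilution in MOPS-buffered RPMI 1640 (pH 7.0, 2% dextrose). Final ranges: azole 0.125–128 μg/ml (FLC) or 0.008–8 μg/ml (ITR, VRC), tacrolimus 0.002–0.125 μg/ml; solvent 1% in single-drug wells. Inoculum 2.5 × 10^3 CFU/ml, 35°C, 48 h. Growth % = background-subtracted OD492 of each well / drug-free well. Triplicate on different days.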

In experiment [2] the test system is Candida albicans. In words: Antimicrobial activity against azole-resistant Candida albicans isolate CA10 assessed as growth at 0.5 ug/ml cotreated with 0.063 ug/ml calcineurin signaling inhibitor Tacrolimus after 48 hrs by microdilution checkboard technique relative to control. Further details: scale not given: the % may be the effect or the level left. In short, it runs like this:
as §1

For experiment [3], the system named is Candida albicans. In words: Antimicrobial activity against azole-resistant Candida albicans isolate CA10 assessed as growth at 0.25 ug/ml co-treated with 0.031 ug/ml calcineurin signaling inhibitor tacrolimus after 48 hrs by microdilution checkboard technique relative to control. Further details: scale not given: the % may be the effect or the level left. In short, it runs like this:
(§2)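 Checkerboard microdilution in RPMI 1640 (pH 7.0, 2% dextrose, 0.165 M MOPS). Azole dilutions run along columns and FK506 along rows, at 4× final concentration. Final inoculum 2.5 × 10^3 CFU/ml from Sabouraud-subcultured cells. Incubated 35°C for 48 h; OD read at 492 nm. Background from microorganism-free plates subtracted. Growth % = well OD / drug-free well OD. Triplicate on different days, values averaged.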

For experiment [4], the system named is Candida albicans. In words: Antimicrobial activity against azole-resistant Candida albicans isolate CA10 assessed as growth at 0.25 ug/ml cotreated with 0.016 ug/ml calcineurin signaling inhibitor Tacrolimus after 48 hrs by microdilution checkboard technique relative to control. Further details: scale not given: the % may be the effect or the level left. The procedure, abridged:
as §2

Experiment [5] deals with Candida albicans. Briefly: Antimicrobial activity against azole-resistant Candida albicans isolate CA10 assessed as growth at 1 ug/ml cotreated with 0.016 ug/ml calcineurin signaling inhibitor tacrolimus after 48 hrs by microdilution checkerboard technique relative to control. Further details: scale not given: the % may be the effect or the level left. The procedure, abridged: as §1

The subject of experiment [6] is Candida albicans. Briefly: Antimicrobial activity against azole-resistant Candida albicans isolate CA10 assessed as growth at 16 ug/ml co-treated with 0.016 ug/ml calcineurin signaling inhibitor tacrolimus after 48 hrs by microdilution checkboard technique relative to control. Further details: scale not given: the % may be the effect or the level left. In short, it runs like this: as §1

Experiment [7] has as its system Candida albicans. Briefly: Antimicrobial activity against azole-resistant Candida albicans isolate CA10 assessed as growth at 32 ug/ml cotreated with 0.016 ug/ml calcineurin signaling inhibitor Tacrolimus after 48 hrs by microdilution checkboard technique relative to control. More on the design: scale not given: the % may be the effect or the level left. In short, it runs like this: (§3)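 CA10 in RPMI 1640 with 2% dextrose and 0.165 M MOPS, pH 7.0. Checkerboard used twofold dilutions, with azole alone in row H and the drug-free growth control in well H1. Final inoculum was 2.5 × 10^3 CFU/ml, incubated 35°C for 48 h, with OD read at 492 nm. Growth % = background-subtracted well OD / drug-free well OD. Run in triplicate on different days.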

For experiment [8], the system named is Candida albicans. Briefly: Antimicrobial activity against azole-resistant Candida albicans isolate CA10 assessed as growth at 16 ug/ml co-treated with 0.002 ug/ml calcineurin signaling inhibitor tacrolimus after 48 hrs by microdilution checkboard technique relative to control. More on the design: scale not given: the % may be the effect or the level left. The procedure, abridged: as §1

Experiment [9] deals with Candida albicans. Briefly: Antimicrobial activity against azole-resistant Candida albicans isolate CA10 assessed as growth at 128 ug/ml cotreated with 0.002 ug/ml calcineurin signaling inhibitor Tacrolimus after 48 hrs by microdilution checkboard technique relative to control. Further details: scale not given: the % may be the effect or the level left. In short, it runs like this:
as §1

Experiment [10] concerns Candida albicans. Briefly: Antimicrobial activity against azole-resistant Candida albicans isolate CA10 assessed as growth at 128 ug/ml cotreated with 0.008 ug/ml calcineurin signaling inhibitor Tacrolimus after 48 hrs by microdilution checkboard technique relative to control. More on the design: scale not given: the % may be the effect or the level left. The procedure, abridged:
as §1

Experiment [11] concerns Candida albicans. Briefly: Antimicrobial activity against azole-resistant Candida albicans isolate CA10 assessed as growth at 0.5 ug/ml cotreated with 0.004 ug/ml calcineurin signaling inhibitor tacrolimus after 48 hrs by microdilution checkerboard technique relative to control. Further details: scale not given: the % may be the effect or the level left. In short, it runs like this:
as §1

The test system of experiment [12] is Candida albicans. Briefly: Antimicrobial activity against azole-resistant Candida albicans isolate CA10 assessed as growth at 64 ug/ml cotreated with 0.004 ug/ml calcineurin signaling inhibitor Tacrolimus after 48 hrs by microdilution checkboard technique relative to control. Further details: scale not given: the % may be the effect or the level left. The procedure, abridged:
as §3

For experiment [13], the system named is Candida albicans. Briefly: Antimicrobial activity against azole-resistant Candida albicans isolate CA10 assessed as growth at 4 ug/ml after 48 hrs by microdilution checkerboard technique relative to control. The procedure, abridged:
as §3

The test system of experiment [14] is Candida albicans. Briefly: Antimicrobial activity against azole-resistant Candida albicans isolate CA10 assessed as growth at 128 ug/ml after 48 hrs by microdilution checkerboard technique relative to control. The procedure, abridged: as §1
Experiment [15] relates to Candida albicans. Briefly: Antimicrobial activity against azole-resistant Candida albicans isolate CA10 assessed as growth at 0.063 ug/ml after 48 hrs by microdilution checkerboard technique relative to control. In short, it runs like this: as §1
The test system of experiment [16] is Candida albicans. Briefly: Antimicrobial activity against azole-resistant Candida albicans isolate CA10 assessed as growth at 0.031 ug/ml after 48 hrs by microdilution checkerboard technique relative to control. The procedure, abridged:
as §2

Experiment [17] relates to Candida albicans. In words: Antimicrobial activity against azole-susceptible Candida albicans isolate CA5 after 48 hrs by broth microdilution method. To be noted: isolate CA5, 48 h. In short, it runs like this: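 CLSI M27-A2 broth microdilution was run in RPMI 1640 (pH 7.0, 2% dextrose, 0.165 M MOPS). Inoculum was 2.5 × 10^3 CFU/ml, incubated 35°C for 48 h without shaking. Plates were read visually (0–5 scale) and at OD 492 nm. MIC80 = lowest concentration giving an 80% absorbance decrease vs drug-free control. Triplicate.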

Experiment [18] concerns Candida albicans. Briefly: Antimicrobial activity against azole-resistant Candida albicans isolate CA10 after 48 hrs by broth microdilution method. To be noted: isolate CA10, 48 h. The procedure, abridged:
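Broth microdilution per CLSI M27-A2 in RPMI 1640 (pH 7.0, 2% dextrose, 0.165 M MOPS), final inoculum 2.5 × 10^3 CFU/ml; 35°C without shaking for 48 h. Read visually (0–5 scale) and by OD 492 nm; MIC80 = lowest concentration giving 80% drop in absorbance versus drug-free control. Triplicate.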

Experiment [19] concerns Candida albicans. In words: Antimicrobial activity against azole-susceptible Candida albicans isolate CA129 co-treated with calcineurin signaling inhibitor tacrolimus after 48 hrs by microdilution checkerboard technique. Conditions: isolate CA129, 48 h. In short, it runs like this:
(§4)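 Checkerboard microdilution in MOPS-buffered RPMI 1640 (pH 7.0, 2% dextrose) with 2.5 × 10^3 CFU/ml for 48 h at 35°C. Final FK506 was 0.002–0.125 μg/ml. Azole finals were FLC 0.125–128 μg/ml, and ITR and VRC 0.008–8 μg/ml. MIC80 is an 80% OD492 decrease vs drug-free control. Interaction was scored by FICI (synergy ≤0.5, antagonism >4) and by ΔE from triplicates.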

For experiment [20], the system named is Candida albicans. Briefly: Antimicrobial activity against azole-resistant Candida albicans isolate CA16 cotreated with calcineurin signaling inhibitor Tacrolimus after 48 hrs by microdilution checkerboard technique. To be noted: isolate CA16, 48 h. The procedure, abridged: as §4
Experiment [21] concerns Candida albicans. In words: Antimicrobial activity against azole-resistant Candida albicans isolate CA10 assessed as growth at 0.25 ug/ml cotreated with 0.125 ug/ml calcineurin signaling inhibitor Tacrolimus after 48 hrs by microdilution checkboard technique relative to control. Further details: scale not given: the % may be the effect or the level left. In short, it runs like this: as §2

On to `OC(Cn1cncn1)(Cn1cncn1)c1ccc(F)cc1F` [FLUCONAZOLE], for which the Activity in [1] came out at 27%; in experiment [2], 13%; in experiment [3] it was 23%; in experiment [4], 23%; in [5] it was 24%; in experiment [6], 19%. Further, the Activity is on record as 18% in experiment [7]; 35% in experiment [8]; 44% in experiment [9]; 39% in experiment [10]; 38% in experiment [11]; 27% in experiment [12]. Also, the Activity is listed as 53% in [13]; 48% in experiment [14]; 93% in experiment [15]; 93% in [16]; 7% in experiment [21]. The MIC in experiment [17] was 0.25 mg/L (≈ 0.816 µM); in experiment [18] it was 256 mg/L (≈ 836 µM); in experiment [19], 0.25 mg/L; in [20], 0.5 mg/L.
